Assay results from ChEMBL document CHEMBL3632558, “Synthesis, antimycobacterial and antibacterial activity of l-[(1R,2S)-2-fluorocyclopropyl]naphthyridone derivatives containing an oxime-functionalized pyrrolidine moiety” (2015).
In brackets after ≈: the same amount, converted by molar mass.

Legend:
Type in all cases: functional
[1] = test system: Streptococcus pneumoniae; test: Antibacterial activity against Streptococcus pneumoniae ATCC 19615 after 18 to 24 hrs
Summary of the method: (§1)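 MIC by standard NCCLS reference procedure (M100-S11); lowest concentration of compound inhibiting visible bacterial growth after incubation at 35 °C for 18–24 h, read as complete inhibition of growth. Ciprofloxacin, levofloxacin and moxifloxacin run alongside as reference agents.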

[2] = test system: Pseudomonas aeruginosa; test: Antibacterial activity against Pseudomonas aeruginosa 14-9 after 18 to 24 hrs; summary of the method: as §1
[3] = test system: Enterococcus faecium; test: Antibacterial activity against Enterococcus faecium 14-6 after 18 to 24 hrs; summary of the method: as §1
[4] = test system: Staphylococcus aureus; test: Antibacterial activity against Staphylococcus aureus CMCC 26003 after 18 to 24 hrs; summary of the method: as §1
[5] = test system: Escherichia coli; test: Antibacterial activity against Escherichia coli 14-1 after 18 to 24 hrs; summary of the method: as §1
[6] = test system: Mycobacterium tuberculosis; test: Antimycobacterial activity against Mycobacterium tuberculosis H37Rv ATCC 27294 by alamar blue assay
Summary of the method: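 Microplate Alamar Blue Assay; MIC is the lowest concentration giving ≥90% reduction in fluorescence relative to the mean of replicate bacterium-only controls. MDR strain 6133 is resistant to isoniazid and rifampicin.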

[7] = test system: Escherichia coli; test: Antibacterial activity against Escherichia coli ATCC 25922 after 18 to 24 hrs; summary of the method: as §1
[8] = test system: Escherichia coli; test: Antibacterial activity against ESBL-positive Escherichia coli 14-2 after 18 to 24 hrs; summary of the method: as §1
[9] = test system: Enterococcus faecium; test: Antibacterial activity against Enterococcus faecium 14-5 after 18 to 24 hrs; summary of the method: as §1
[10] = test system: Enterococcus faecium; test: Antibacterial activity against Enterococcus faecium 14-1 after 18 to 24 hrs; summary of the method: as §1
[11] = test system: Staphylococcus aureus; test: Antibacterial activity against methicillin-resistant Staphylococcus aureus 14-5 after 18 to 24 hrs
[12] = test system: Klebsiella pneumoniae; test: Antibacterial activity against Klebsiella pneumoniae 14-2 after 18 to 24 hrs; summary of the method: as §1
[13] = test system: Enterococcus faecalis; test: Antibacterial activity against Enterococcus faecalis 14-2 after 18 to 24 hrs; summary of the method: as §1
[14] = test system: Pseudomonas aeruginosa; test: Antibacterial activity against Pseudomonas aeruginosa ATCC 27853 after 18 to 24 hrs; summary of the method: as §1
[15] = test system: Staphylococcus epidermidis; test: Antibacterial activity against methicillin-resistant Staphylococcus epidermidis 14-37 after 18 to 24 hrs
[16] = test system: Staphylococcus epidermidis; test: Antibacterial activity against methicillin-resistant Staphylococcus epidermidis 14-21 after 18 to 24 hrs
[17] = test system: Klebsiella pneumoniae; test: Antibacterial activity against Klebsiella pneumoniae 14-4 after 18 to 24 hrs; summary of the method: as §1
[18] = test system: Pseudomonas aeruginosa; test: Antibacterial activity against Pseudomonas aeruginosa 14-15 after 18 to 24 hrs; summary of the method: as §1
[19] = test system: Klebsiella pneumoniae; test: Antibacterial activity against ESBL-positive Klebsiella pneumoniae 14-17 after 18 to 24 hrs; summary of the method: as §1
[20] = test system: Klebsiella pneumoniae; test: Antibacterial activity against Klebsiella pneumoniae 14-1 after 18 to 24 hrs; summary of the method: as §1
[21] = test system: Klebsiella pneumoniae; test: Antibacterial activity against ESBL-positive Klebsiella pneumoniae 14-18 after 18 to 24 hrs; summary of the method: as §1
[22] = test system: Klebsiella pneumoniae; test: Antibacterial activity against ESBL-positive Klebsiella pneumoniae 14-19 after 18 to 24 hrs; summary of the method: as §1
[23] = test system: Klebsiella pneumoniae; test: Antibacterial activity against Klebsiella pneumoniae 14-3 after 18 to 24 hrs; summary of the method: as §1
[24] = test system: Staphylococcus aureus; test: Antibacterial activity against methicillin-resistant Staphylococcus aureus 14-4 after 18 to 24 hrs
[25] = test system: Escherichia coli; test: Antibacterial activity against ESBL-positive Escherichia coli 14-1 after 18 to 24 hrs; summary of the method: as §1
[26] = test system: Pseudomonas aeruginosa; test: Antibacterial activity against Pseudomonas aeruginosa 14-16 after 18 to 24 hrs; summary of the method: as §1
[27] = test system: Pseudomonas aeruginosa; test: Antibacterial activity against Pseudomonas aeruginosa 14-14 after 18 to 24 hrs; summary of the method: as §1
[28] = test system: Staphylococcus aureus; test: Antibacterial activity against methicillin-sensitive Staphylococcus aureus 14-3 after 18 to 24 hrs; summary of the method: as §1
[29] = test system: Staphylococcus epidermidis; test: Antibacterial activity against methicillin-resistant Staphylococcus epidermidis 14-39 after 18 to 24 hrs
[30] = test system: Staphylococcus aureus; test: Antibacterial activity against methicillin-sensitive Staphylococcus aureus 14-4 after 18 to 24 hrs; summary of the method: as §1
[31] = test system: Escherichia coli; test: Antibacterial activity against Escherichia coli 14-2 after 18 to 24 hrs; summary of the method: as §1
[32] = test system: Staphylococcus aureus; test: Antibacterial activity against methicillin-sensitive Staphylococcus aureus 14-2 after 18 to 24 hrs; summary of the method: as §1
[33] = test system: Staphylococcus epidermidis; test: Antibacterial activity against methicillin-resistant Staphylococcus epidermidis 14-22 after 18 to 24 hrs
[34] = test system: Enterococcus faecium; test: Antibacterial activity against Enterococcus faecium 14-2 after 18 to 24 hrs; summary of the method: as §1
[35] = test system: Enterococcus faecalis; test: Antibacterial activity against Enterococcus faecalis 14-1 after 18 to 24 hrs; summary of the method: as §1
[36] = test system: Staphylococcus aureus; test: Antibacterial activity against methicillin-sensitive Staphylococcus aureus 14-1 after 18 to 24 hrs; summary of the method: as §1
[37] = test system: Pseudomonas aeruginosa; test: Antibacterial activity against Pseudomonas aeruginosa 14-19 after 18 to 24 hrs; summary of the method: as §1
[38] = test system: Staphylococcus epidermidis; test: Antibacterial activity against methicillin-sensitive Staphylococcus epidermidis 14-2 after 18 to 24 hrs; summary of the method: as §1

| SMILES | MIC [1] [µg/mL] | MIC [2] [µg/mL] | MIC [3] [µg/mL] | MIC [4] [µg/mL] | MIC [5] [µg/mL] | MIC90 [6] [µg/mL] | MIC [7] [µg/mL] | MIC [8] [µg/mL] | MIC [9] [µg/mL] | MIC [10] [µg/mL] | MIC [11] [µg/mL] | MIC [12] [µg/mL] | MIC [13] [µg/mL] | MIC [14] [µg/mL] | MIC [15] [µg/mL] | MIC [16] [µg/mL] | MIC [17] [µg/mL] | MIC [18] [µg/mL] | MIC [19] [µg/mL] | MIC [20] [µg/mL] | other results |
| --- | --- | --- | --- | --- | --- | --- | --- | --- | --- | --- | --- | --- | --- | --- | --- | --- | --- | --- | --- | --- | --- |
| NCC1CN(c2nc3c(cc2F)c(=O)c(C(=O)O)cn3[C@@H]2C[C@@H]2F)C/C1=N\OCc1ccc2c(c1)OCO2 (some centres not stated) | 0.03 (≈ 0.0569 µM) | 8 (≈ 15.2 µM) | 4 (≈ 7.58 µM) | < 0.008 | 32 (≈ 60.7 µM) | < 0.25 | < 0.008 | 64 (≈ 121 µM) | 8 (≈ 15.2 µM) | 1 (≈ 1.9 µM) | 8 (≈ 15.2 µM) | 128 (≈ 243 µM) | < 0.008 | 8 (≈ 15.2 µM) | 6 (≈ 11.4 µM) | 4 (≈ 7.58 µM) | 128 (≈ 243 µM) | 8 (≈ 15.2 µM) | 8 (≈ 15.2 µM) | 128 (≈ 243 µM) | MIC [21]: 4 µg/mL (≈ 7.58 µM); MIC [22]: 128 µg/mL (≈ 243 µM); MIC [23]: 128 µg/mL (≈ 243 µM); MIC [24]: 16 µg/mL (≈ 30.3 µM); MIC [25]: 8 µg/mL (≈ 15.2 µM); MIC [26]: 8 µg/mL (≈ 15.2 µM); MIC [27]: 8 µg/mL (≈ 15.2 µM); MIC [28]: 8 µg/mL (≈ 15.2 µM); MIC [29]: 8 µg/mL (≈ 15.2 µM); MIC [30]: < 0.008 µg/mL; MIC [31]: 32 µg/mL (≈ 60.7 µM); MIC [32]: < 0.008 µg/mL; MIC [33]: 4 µg/mL (≈ 7.58 µM); MIC [34]: 1 µg/mL (≈ 1.9 µM); MIC [35]: 16 µg/mL (≈ 30.3 µM); MIC [36]: 4 µg/mL (≈ 7.58 µM); MIC [37]: 8 µg/mL (≈ 15.2 µM); MIC [38]: 32 µg/mL (≈ 60.7 µM) |
| NCC1CN(c2nc3c(cc2F)c(=O)c(C(=O)O)cn3[C@@H]2C[C@@H]2F)C/C1=N\OCc1ccc(Br)cc1 (some centres not stated) | < 0.008 | 8 (≈ 14.2 µM) | 16 (≈ 28.5 µM) | < 0.008 | 64 (≈ 114 µM) | 0.375 (≈ 0.667 µM) | 0.125 (≈ 0.222 µM) | 64 (≈ 114 µM) | 8 (≈ 14.2 µM) | 2 (≈ 3.56 µM) | 16 (≈ 28.5 µM) | 128 (≈ 228 µM) | 0.125 (≈ 0.222 µM) | 4 (≈ 7.11 µM) | 16 (≈ 28.5 µM) | 4 (≈ 7.11 µM) | 128 (≈ 228 µM) | 8 (≈ 14.2 µM) | 8 (≈ 14.2 µM) | 128 (≈ 228 µM) | MIC [21]: 8 µg/mL (≈ 14.2 µM); MIC [22]: > 128 µg/mL; MIC [23]: 128 µg/mL (≈ 228 µM); MIC [24]: 16 µg/mL (≈ 28.5 µM); MIC [25]: 4 µg/mL (≈ 7.11 µM); MIC [26]: 8 µg/mL (≈ 14.2 µM); MIC [27]: 8 µg/mL (≈ 14.2 µM); MIC [28]: 0.015 µg/mL (≈ 0.0267 µM); MIC [29]: 8 µg/mL (≈ 14.2 µM); MIC [30]: < 0.008 µg/mL; MIC [31]: 64 µg/mL (≈ 114 µM); MIC [32]: < 0.008 µg/mL; MIC [33]: 2 µg/mL (≈ 3.56 µM); MIC [34]: 2 µg/mL (≈ 3.56 µM); MIC [35]: 32 µg/mL (≈ 56.9 µM); MIC [36]: 2 µg/mL (≈ 3.56 µM); MIC [37]: 16 µg/mL (≈ 28.5 µM); MIC [38]: 16 µg/mL (≈ 28.5 µM) |
| CO[C@H]1/C=C/O[C@@]2(C)Oc3c(C)c(O)c4c(O)c(c(/C=N/N5CCN(C)CC5)c(O)c4c3C2=O)NC(=O)/C(C)=C\C=C\[C@H](C)[C@H](O)[C@@H](C)[C@@H](O)[C@@H](C)[C@H](OC(C)=O)[C@@H]1C [RIFAMPIN] |  |  |  |  |  | 0.05 (≈ 0.0608 µM) |  |  |  |  |  |  |  |  |  |  |  |  |  |  |  |
